ChEMBL document CHEMBL5532704, “Exploiting thiol-functionalized benzosiloxaboroles for achieving diverse substitution patterns - synthesis, characterization and biological evaluation of promising antibacterial agents” (RSC Med Chem, 2024)
Converted amounts (≈) assume the structure as drawn.

Key:
Enterococcus faecium = test: Antibacterial activity against Enterococcus faecium ATCC 6057 assessed as diameter of inhibition zone by CLSI based disc-diffusion method; format: functional
Method in brief: (§1)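 Strains were stored at −80 °C, then subcultured twice on tryptic soy agar for 24–48 h at 30 °C before the disc-diffusion test. The result was recorded as the inhibition-zone diameter.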

[1] = Selectivity ratio of IC50 for cytotoxicity against human MRC5 cells assessed as inhibition of cell growth to MIC for antibacterial activity against methicillin-resistant Staphylococcus aureus ATCC 43300 assessed as inhibition of microbial growth; format: toxicity, cell-based
[2] = Selectivity ratio of IC50 for cytotoxicity against human MRC5 cells assessed as inhibition of cell growth to MIC for antibacterial activity against methicillin-resistant Staphylococcus aureus NMI 1991 K assessed as inhibition of microbial growth by broth-microdilution method; format: toxicity, cell-based
[3] = Selectivity ratio of IC50 for cytotoxicity against human MRC5 cells assessed as inhibition of cell growth to MIC for antibacterial activity against methicillin-resistant Staphylococcus aureus NMI 2541 K assessed as inhibition of microbial growth by broth-microdilution method; format: toxicity, cell-based
Enterococcus faecalis = test: Antibacterial activity against Enterococcus faecalis ATCC 29212 assessed as diameter of inhibition zone by CLSI based disc-diffusion method; format: functional; method in brief: as §1
[4] = Selectivity ratio of IC50 for cytotoxicity against human MRC5 cells assessed as inhibition of cell growth to MIC for antibacterial activity against methicillin-resistant Staphylococcus aureus NMI 1712 K assessed as inhibition of microbial growth by broth-microdilution method; format: toxicity, cell-based
[5] = Selectivity ratio of IC50 for cytotoxicity against human MRC5 cells assessed as inhibition of cell growth to MIC for antibacterial activity against methicillin-resistant Staphylococcus aureus NMI 1576 K assessed as inhibition of microbial growth by broth-microdilution method; format: toxicity, cell-based
Staphylococcus aureus = test: Antibacterial activity against methicillin-resistant Staphylococcus aureus ATCC 43300 assessed as diameter of inhibition zone by CLSI based disc-diffusion method; format: functional
Method in brief: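 Disc-diffusion on standard strain subcultured twice on tryptic soy agar (24–48 h, 30 °C) after storage at −80 °C; inhibition zone diameter read; linezolid disc (0.03 mg) as reference.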

[6] = Selectivity ratio of IC50 for cytotoxicity against human MRC5 cells assessed as inhibition of cell growth to MIC for antibacterial activity against methicillin-resistant Staphylococcus aureus NMI 664 K assessed as inhibition of microbial growth by broth-microdilution method; format: toxicity, cell-based
Bacillus subtilis = test: Antibacterial activity against Bacillus subtilis ATCC 6633 assessed as diameter of inhibition zone by CLSI based disc-diffusion method; format: functional; method in brief: as §1
Pseudomonas aeruginosa = test: Antibacterial activity against Pseudomonas aeruginosa ATCC […] assessed as inhibition of cell growth by broth-microdilution method; format: functional
Method in brief: (§2)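 Strains were held at −80 °C and subcultured twice on tryptic soy agar for 24–48 h at 30 °C. MIC was read by CLSI broth microdilution in Mueller–Hinton II broth, with and without the efflux-pump inhibitor PAβN (20 µg mL⁻¹). Both sets contained 1 mM MgSO₄. A ≥4-fold MIC drop with PAβN was taken as significant.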

[7] = system: Stenotrophomonas maltophilia; test: Antibacterial activity against Stenotrophomonas maltophilia ATCC 12714 assessed as inhibition of cell growth by broth-microdilution method; format: functional; method in brief: as §2
Proteus mirabilis = test: Antibacterial activity against Proteus mirabilis ATCC 12453 assessed as inhibition of cell growth by broth-microdilution method; format: functional; method in brief: as §2
Burkholderia cepacia = test: Antibacterial activity against Burkholderia cepacia ATCC 25416 assessed as inhibition of cell growth by broth-microdilution method; format: functional
Klebsiella pneumoniae = test: Antibacterial activity against Klebsiella pneumoniae ATCC 13883 assessed as inhibition of cell growth by broth-microdilution method; format: functional; method in brief: as §2
Serratia marcescens = test: Antibacterial activity against Serratia marcescens ATCC 13880 assessed as inhibition of cell growth by broth-microdilution method; format: functional; method in brief: as §2
Enterobacter cloacae = test: Antibacterial activity against Enterobacter cloacae DSM 6234 assessed as inhibition of cell growth by broth-microdilution method; format: functional; method in brief: as §2
Escherichia coli = test: Antibacterial activity against Escherichia coli ATCC 25922 assessed as inhibition of cell growth by broth-microdilution method; format: functional; method in brief: as §2
[8] = system: Stenotrophomonas maltophilia; test: Antibacterial activity against Stenotrophomonas maltophilia ATCC 13637 assessed as inhibition of cell growth by broth-microdilution method; format: functional; method in brief: as §2
Acinetobacter baumannii = test: Antibacterial activity against Acinetobacter baumannii ATCC 19606 assessed as inhibition of cell growth by broth-microdilution method; format: functional; method in brief: as §2
[9] = system: Staphylococcus epidermidis; test: Antibacterial activity against Staphylococcus epidermidis ATCC 12228 assessed as diameter of inhibition zone by CLSI based disc-diffusion method; format: functional; method in brief: as §1
Candida parapsilosis = test: Antifungal activity against Candida parapsilosis ATCC 22019 assessed as fungal growth inhibition by broth-microdilution method; format: functional; conditions: Lodderomyces parapsilosis
Method in brief: (§3)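 Yeasts were stored at −80 °C and subcultured twice on Sabouraud dextrose agar (24–48 h, 30 °C) to confirm viability. Growth inhibition was then measured as MIC by broth microdilution.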

Candida tropicalis [10] = test: Antifungal activity against Candida tropicalis ATCC 750 assessed as fungal growth inhibition by broth-microdilution method; format: functional; method in brief: as §3
Candida albicans = test: Antifungal activity against Candida albicans ATCC 90028 assessed as fungal growth inhibition by broth-microdilution method; format: functional; method in brief: as §3
Candida tropicalis [11] = test: Antifungal activity against Candida tropicalis IBA 171 assessed as fungal growth inhibition by broth-microdilution method; format: functional; method in brief: as §3
Pichia kudriavzevii = test: Antifungal activity against Candida krusei ATCC 6258 assessed as fungal growth inhibition by broth-microdilution method; format: functional; method in brief: as §3
[12] = system: Meyerozyma guilliermondii; test: Antifungal activity against Candida guilliermondii IBA 155 assessed as fungal growth inhibition by broth-microdilution method; format: functional; method in brief: as §3
Saccharomyces cerevisiae = test: Antifungal activity against Saccharomyces cerevisiae ATCC 9763 assessed as fungal growth inhibition by broth-microdilution method; format: functional; method in brief: as §3

| Compound | diameter of the inhibition zone (DIZ) (Enterococcus faecium) | selectivity ratio [1] | diameter of the inhibition zone (DIZ) (Enterococcus faecalis) | diameter of the inhibition zone (DIZ) (Staphylococcus aureus) | diameter of the inhibition zone (DIZ) (Bacillus subtilis) | diameter of the inhibition zone (DIZ) [9] | other results |
| --- | --- | --- | --- | --- | --- | --- | --- |
| C[Si]1(C)OB(O)c2cc(F)c(SCCS(=O)(=O)c3ccccc3)c(F)c21 | 15 mm | 19.5 | 14 mm | 28 mm | – | – | selectivity ratio [2]: 19.5; selectivity ratio [3]: 19.5; selectivity ratio [4]: 19.5; selectivity ratio [5]: 19.5; selectivity ratio [6]: 19.5 |
| C[Si]1(C)OB(O)c2cc(F)c(S(=O)(=O)N3CCOCC3)c(F)c21 | – | – | – | – | 12 mm | – | – |
| C[Si]1(C)OB(O)c2ccc(SC3CC(=O)NC3=O)c(F)c21 (stereo not given) | – | – | – | 22 mm | 24 mm | – | MIC (Pseudomonas aeruginosa): > 25 µg/mL; MIC [7]: > 25 µg/mL; MIC (Proteus mirabilis): > 25 µg/mL; MIC (Burkholderia cepacia): > 25 µg/mL; MIC (Klebsiella pneumoniae): > 25 µg/mL; MIC (Serratia marcescens): > 25 µg/mL; MIC (Enterobacter cloacae): > 25 µg/mL; MIC (Escherichia coli): > 25 µg/mL; MIC [8]: > 25 µg/mL; MIC (Acinetobacter baumannii): > 25 µg/mL |
| CC(=O)CSc1ccc2c(c1F)[Si](C)(C)OB2O | – | > 32 | 16 mm | – | 24 mm | 23 mm | selectivity ratio [2]: > 32; selectivity ratio [3]: > 32; selectivity ratio [4]: > 32; selectivity ratio [5]: > 32; selectivity ratio [6]: > 32 |
| C[Si]1(C)OB(O)c2ccc(S)c(F)c21 | 18 mm | – | – | – | 23 mm | – | – |
| C[Si]1(C)OB(O)c2ccc(SC3CC(=O)N(c4ccc(F)cc4)C3=O)c(F)c21 (stereo not given) | 22 mm | 5.8 | 20 mm | 21 mm | – | 21 mm | MIC (Candida parapsilosis): > 12.5 µg/mL; MIC (Candida tropicalis [10]): > 12.5 µg/mL; MIC (Candida albicans): > 12.5 µg/mL; MIC (Candida tropicalis [11]): > 12.5 µg/mL; MIC (Pichia kudriavzevii): > 12.5 µg/mL; MIC [12]: > 12.5 µg/mL; MIC (Saccharomyces cerevisiae): 6.25 µg/mL (≈ 14.9 µM) |
| C[Si]1(C)OB(O)c2cc(F)c(SC3CC(=O)N(c4ccc(F)cc4)C3=O)c(F)c21 (stereo not given) | – | 2.7 | – | 24 mm | – | – | MIC (Candida parapsilosis): > 12.5 µg/mL; MIC (Candida tropicalis [10]): > 12.5 µg/mL; MIC (Candida albicans): > 12.5 µg/mL; MIC (Candida tropicalis [11]): > 12.5 µg/mL; MIC (Pichia kudriavzevii): > 12.5 µg/mL; MIC [12]: > 12.5 µg/mL; MIC (Saccharomyces cerevisiae): 6.25 µg/mL (≈ 14.3 µM) |
| C[Si]1(C)OB(O)c2cc(F)c(SCCC(=O)Nc3ncccn3)c(F)c21 | – | – | 13 mm | 12 mm | 15 mm | 11 mm | – |
| COC(=O)CCSc1ccc2c(c1F)[Si](C)(C)OB2O | – | – | – | 24 mm | 23 mm | 22 mm | – |
| C[Si]1(C)OB(O)c2ccc(SCCC(=O)OCCCCCC[n+]3ccccc3)c(F)c21.O=S(=O)([O-])C(F)(F)F | 12 mm | – | 12 mm | 18 mm | 19 mm | 21 mm | – |
| C[Si]1(C)OB(O)c2cc(F)c(SC3CC(=O)N(c4ccc(Br)c(C(F)(F)F)c4)C3=O)c(F)c21 (stereo not given) | 18 mm | 1.5 | 18 mm | – | – | 18 mm | MIC (Candida parapsilosis): > 12.5 µg/mL; MIC (Candida tropicalis [10]): > 12.5 µg/mL; MIC (Candida albicans): > 12.5 µg/mL; MIC (Candida tropicalis [11]): > 12.5 µg/mL; MIC (Pichia kudriavzevii): > 12.5 µg/mL; MIC [12]: > 12.5 µg/mL |
| C[Si]1(C)OB(O)c2ccc(SCC(=O)c3ccccc3)c(F)c21 | 17 mm | 40.4 | 17 mm | – | – | – | selectivity ratio [2]: 80.8; selectivity ratio [3]: 80.8; selectivity ratio [4]: 40.4; selectivity ratio [5]: 40.4; selectivity ratio [6]: 40.4 |
| C[Si]1(C)OB(O)c2ccc(SC(=O)c3ccc(C(F)(F)F)cc3)c(F)c21 | 12 mm | 8.9 | – | – | 15 mm | 16 mm | MIC (Candida parapsilosis): > 12.5 µg/mL; MIC (Candida tropicalis [10]): > 12.5 µg/mL; selectivity ratio [2]: 4.5; MIC (Candida albicans): > 12.5 µg/mL; selectivity ratio [3]: 8.9; selectivity ratio [4]: 8.9; MIC (Candida tropicalis [11]): > 12.5 µg/mL; MIC (Pichia kudriavzevii): > 12.5 µg/mL; selectivity ratio [5]: 4.5; MIC [12]: > 12.5 µg/mL; selectivity ratio [6]: 8.9; MIC (Saccharomyces cerevisiae): 6.25 µg/mL (≈ 15.6 µM) |
| C[Si]1(C)OB(O)c2cc(F)c(SCCC(=O)OCCCCCC[n+]3ccccc3)c(F)c21.O=S(=O)([O-])C(F)(F)F | – | – | – | 17 mm | – | – | – |
| C[Si]1(C)OB(O)c2cc(F)c(S)c(F)c21 | 24 mm | – | – | – | 22 mm | 24 mm | – |
| Cc1cc(NC(=O)CCSc2c(F)cc3c(c2F)[Si](C)(C)OB3O)no1 | 14 mm | – | 12 mm | 14 mm | 17 mm | 13 mm | – |
| C[Si]1(C)OB(O)c2ccc(SC3CC(=O)N(c4ccc(Br)c(C(F)(F)F)c4)C3=O)c(F)c21 (stereo not given) | – | 5.6 | 17 mm | – | – | – | MIC (Candida parapsilosis): > 12.5 µg/mL; MIC (Candida tropicalis [10]): > 12.5 µg/mL; MIC (Candida albicans): > 12.5 µg/mL; MIC (Candida tropicalis [11]): > 12.5 µg/mL; MIC (Pichia kudriavzevii): > 12.5 µg/mL; MIC [12]: > 12.5 µg/mL |
| C[Si]1(C)OB(O)c2cc(F)c(SCCC(=O)Nc3cnccn3)c(F)c21 | 15 mm | – | 13 mm | 25 mm | 19 mm | 22 mm | – |
| C[Si]1(C)OB(O)c2ccc(SCCS(=O)(=O)c3ccccc3)c(F)c21 | – | – | 15 mm | – | 21 mm | 22 mm | – |
| C[Si]1(C)OB(O)c2cc(F)c(S(=O)(=O)Nc3ccc(F)cc3)c(F)c21 | – | 0.7 | – | 16 mm | – | 19 mm | – |
| C[Si]1(C)OB(O)c2cc(F)c(SCCC(=O)N3CCOCC3)c(F)c21 | – | – | – | – | 14 mm | 19 mm | – |
| C[Si]1(C)OB(O)c2cc(F)c(SCCC(N)=O)c(F)c21 | 12 mm | – | 12 mm | – | 15 mm | 19 mm | – |
| C[Si]1(C)OB(O)c2cc(F)c(S(=O)(=O)Cl)c(F)c21 | – | – | – | – | 15 mm | 13 mm | – |
| CC(=O)NC[C@H]1CN(c2ccc(N3CCOCC3)c(F)c2)C(=O)O1 [LINEZOLID] | 14 mm | – | 15 mm | – | 30 mm | 26 mm | – |
